Tested on: MCF-7 (human breast cancer) cell line
Assay: WST-1 assay, anticancer activity, breast cancer MCF-7
Assay type: cell-based
Settings: MCF-7 cell line
Summary of the method: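 Cells were grown at 37 °C under 5 % CO2 and seeded at 1 × 10^4 cells/well in DMEM with 10 % FCS, streptomycin and penicillin. They were exposed to the test compound at 0–100 μg/mL for 72 h, then given WST-1 for 1 h. Absorbance was read at 450 nm against a background control, with a 600 nm reference. Values are means of at least two independent experiments run in triplicate.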

**Q.** Which “times less active than the most active diazaphenothiazines” value does the source give for `CN(C)CCCN1c2ccccc2Sc2cccnc21` [Prothipendyl, 10-dimethylaminopropyl-1-azaphenothiazine] here?
**A.** 5-6 times
